Wee1 stabilizer: Wee1 degradation inhibitors, primary screen, cell-based, HeLa, Wee1K328M-luciferase, luminescence; reporter increase, % at 5 µM; AID 1321, 2008; HeLa Luc-Wee1K328M stability; 100% = proteasome inhibitor MG132 effect; Wee1-like protein kinase (Homo sapiens), P30291; 1.2% of 220,000 active;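 active = activation above the mean of all tested compounds plus 3 SD, set per screening run, cut at about 8.8% in these data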;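 also: cells exposed to compound for 20 h before luminescence read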
Target sequence (P30291 whole entry K328M): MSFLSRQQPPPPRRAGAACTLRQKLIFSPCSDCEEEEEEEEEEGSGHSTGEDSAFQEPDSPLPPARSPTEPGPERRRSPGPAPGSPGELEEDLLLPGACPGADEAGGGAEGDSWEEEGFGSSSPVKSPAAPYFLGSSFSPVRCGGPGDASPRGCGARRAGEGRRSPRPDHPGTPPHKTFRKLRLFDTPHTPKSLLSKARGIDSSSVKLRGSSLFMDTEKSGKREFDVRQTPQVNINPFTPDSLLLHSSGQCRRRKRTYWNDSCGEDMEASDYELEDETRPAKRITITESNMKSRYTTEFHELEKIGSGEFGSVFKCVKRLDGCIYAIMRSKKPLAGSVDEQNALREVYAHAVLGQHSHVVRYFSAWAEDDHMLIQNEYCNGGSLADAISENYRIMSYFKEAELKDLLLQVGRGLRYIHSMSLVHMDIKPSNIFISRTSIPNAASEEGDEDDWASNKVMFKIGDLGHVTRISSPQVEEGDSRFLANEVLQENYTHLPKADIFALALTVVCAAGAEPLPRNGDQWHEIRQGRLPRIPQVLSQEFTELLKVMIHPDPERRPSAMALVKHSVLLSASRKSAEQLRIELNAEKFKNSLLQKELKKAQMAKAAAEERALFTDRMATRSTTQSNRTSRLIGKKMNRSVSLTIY
p97 inhibitor: inhibitors of human p97 ATPase, primary screen, biochemical; recombinant p97 ATPase, Kinase-Glo ATP luminescence, 3 h; inhibition, % at 8 µM; Transitional endoplasmic reticulum ATPase (Homo sapiens), P55072; 0.42% of 220,000 active; AID 1481, 2009; in the data active = inhibition above about 15%
RBBP9 inh: human RBBP9 inhibitors, primary screen, biochemical, fluorescence polarization, FP-Rh probe, HTS; recombinant RBBP9; inhibition, % at 7.94 µM; Serine hydrolase RBBP9 (Homo sapiens), O75884; 0.2% of 220,000 active;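 active = inhibition above the campaign mean of all tested compounds plus 3 SD, cut at about 14% in these data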
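Measured by: FP readout at 525/598 nm; material: recombinant human RBBP9; also added: Serine-hydrolase probe FP-Rh, 375 nM pre-mixing; medium: Tris buffer pH 8.0, NaCl, Pluronic; replication: one well per compound; doses: one concentration, 7.94 µM nominal, 0.794% DMSO; timing: preincubation 30 min plus labeling 45 min at 25 °C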
DTT redox prof: compounds producing H2O2 with reducing agent – biochemical, NIH compound library profiling, artefact control for MLSCN library redox annotation, primary screen. DTT-dependent redox cycling H2O2, phenol red/HRP absorbance; 100% = 100 µM peroxide control, 0% = buffer. activation, % at 10 µM. 0.03% of 200,000 active;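 active = activation of at least 50% relative to the plate's high and low controls in the primary single-dose screen; inactive = activation below 50%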;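 also: compound incubated with DTT at 0.8 mM final as the reducing agent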
Arbovirus inh: antivirals against arbovirus infection, primary screen, cell-based, full library, 10K replicate subset; arbovirus infection cell-based antiviral screen; inhibition, % at 10 µM; 0.37% of 200,000 active; in the data active = inhibition above about 30%
PKD1 kinase inh: inhibitors of human PKD1 kinase, biochemical, fluorescence polarization. Serine/threonine-protein kinase D1 (Homo sapiens), Q15139. PKD1 kinase fluorescence polarization assay. inhibition, % (test concentration not listed). 0.056% of 200,000 active. AID 797, 2007; in the data active = inhibition above about 50%
Wee1 stab conf: Wee1 degradation inhibitors, confirmation, cell-based, HeLa, Wee1K328M-luciferase, luminescence, triplicate | 4% of 1,100 active | HeLa Luc-Wee1K328M degradation; vehicle 0%, proteasome-blocked wells 100% | activation, % at 5 µM | AID 1410, 2008 | shares compounds with Wee1 stabilizer; in the data active = activation above about 8.9%
Of the large screens only hits and unclear results are named; the others gave an inactive call (follow-up assays come after a bar, where shown). Rows were chosen to be rich in hits. Some 2.2% of all compounds tested hit in one or more screens of this group.

COCCCNCCCOc1ccc(C(C)(C)c2ccccc2)cc1	none (no result: DTT redox prof)
O=C(N/N=C1\CC(c2ccccc2)Oc2ccccc21)c1cccnc1 (stereo unspecified)	Wee1 stabilizer 12 | Wee1 stab conf inactive
Cc1cc(C)n2c(nc3ccccc32)c1C(=O)NN	none (no result: DTT redox prof, Arbovirus inh, PKD1 kinase inh)
Cc1ccccc1-c1noc(-c2ccc(O)cc2)n1	Wee1 stabilizer 11.0 | Wee1 stab conf inactive
COc1ccc(-c2nc3c(c(=O)[nH]c(=O)n3Cc3ccccc3)n2C)cc1	none
O=C(C[n+]1ccc2ccccc2c1)c1cccc2ccccc12	none
Cc1cc([N+](=O)[O-])nn1CCCC(=O)Nc1ccc(Cl)cc1Cl	none
CN(Cc1c(F)cccc1Cl)C(=O)C1CC(=O)N(CCc2ccccc2)C1 (stereo unspecified)	Wee1 stabilizer 12.5 | Wee1 stab conf inactive
COc1ccc(OCC(O)Cn2c(=N)n(CCN3CCCCC3)c3ccccc32)cc1 (stereo unspecified)	Wee1 stabilizer 14.3 | Wee1 stab conf inactive
COc1ccc(CN(Cc2cccn2C)S(=O)(=O)c2ccc(F)cc2)cc1	Wee1 stabilizer 11 (no result: DTT redox prof, Arbovirus inh, PKD1 kinase inh) | Wee1 stab conf inactive
Cc1ccc(OCC(O)Cn2c(=N)n(CCN3CCCCC3)c3ccccc32)cc1 (stereo unspecified)	none
COc1cccc(-c2nnc(-c3ccco3)o2)c1	Wee1 stabilizer 11.3 | Wee1 stab conf inactive
COC(=O)C1=C(N)Oc2cc(C)n(Cc3ccncc3)c(=O)c2C1c1cccnc1 (stereo unspecified)	Wee1 stabilizer 13.9 (no result: Arbovirus inh) | Wee1 stab conf inactive
COc1ccc(/C=C/C(=O)Nc2ccccc2C(F)(F)F)cc1OC	none
CN1CCN(c2ncnc3c2cnn3-c2ccc(Cl)cc2)CC1	Wee1 stabilizer 13.4 | Wee1 stab conf inactive
CC(C)CCNC(=O)c1cc(-c2ccncc2)nc2ccc(S(=O)(=O)N3CCOCC3)cc12	Wee1 stabilizer 11.1 | Wee1 stab conf inactive
Cc1ccc(C(=O)NC2=NCCS2)cc1	Wee1 stabilizer 15.7 (no result: DTT redox prof, Arbovirus inh, PKD1 kinase inh) | Wee1 stab conf inactive
COc1cc(OC)c2c(=O)cc(-c3cccnc3)oc2c1	Wee1 stabilizer 14.0 (no result: DTT redox prof, Arbovirus inh, PKD1 kinase inh) | Wee1 stab conf inactive
NC(=S)N/N=C/c1ccc(Br)o1	Wee1 stabilizer 17 | Wee1 stab conf inactive
CCCCNS(=O)(=O)c1ccc(NC(=O)Cc2ccccc2[N+](=O)[O-])cc1	Wee1 stabilizer 14.0 | Wee1 stab conf inactive
Cc1ccc2nc(NCc3ccccc3)[nH]c2c1	Wee1 stabilizer 17 | Wee1 stab conf 29
N/C(=N\OC(=O)c1ccco1)c1ccc(Br)cc1	Wee1 stabilizer 15.3 | Wee1 stab conf inactive
O=C(Nc1ccc(N2CCN(C(=O)c3ccco3)CC2)cc1)c1cccnc1Cl	none
CSc1ccc(/C=N/n2c(Cc3ccc(Br)cc3)n[nH]c2=S)cc1	Wee1 stabilizer 11.1 | Wee1 stab conf inactive
C[C@H](O)[C@@H](C(=O)N1CCN(C(=O)OC(C)(C)C)CC1)n1cc(CCCCNC(=O)OC(C)(C)C)nn1	Wee1 stabilizer 22.2 | Wee1 stab conf inactive
COC(=O)c1ccccc1NC(=O)Nc1cc(C)ccn1	none
CC(=O)C1=C(O)C(=O)N(c2nccs2)C1c1ccccc1 (stereo unspecified)	none
CC(=O)O[C@H]1C[C@@]2(C)[C@@H](C[C@@H](O)[C@H]3[C@@]4(C)CC[C@@H](O)[C@@H](C)C4CC[C@@]32C)/C1=C(\CCC=C(C)C)C(=O)O (stereo partly specified)	none
CSc1nccc(Oc2cncc(Cl)c2)n1	Wee1 stabilizer 17 | Wee1 stab conf inactive
CCOc1ccc(C(=O)C(CCC(CN(C)C)C(=O)c2ccc(OCC)cc2)CN(C)C)cc1 (stereo unspecified)	none
Cc1cc(C)cc(NC(=S)NCCN(C2CCCCC2)C2CCCC2)c1	none
Cc1ccc(CNC(=O)c2cnccn2)cc1	none
CCOC(=O)c1[nH]c2c(c1-c1ccccc1)C(=O)CC(c1ccc(OC)c(OC)c1)C2 (stereo unspecified)	Wee1 stabilizer 20.4 | Wee1 stab conf inactive
COc1cccc(-c2cc(C(=O)NN3CCOCC3)c3ccccc3n2)c1	none
N#C/C(C(=O)N1CCOCC1)=C1/SC(Cc2ccccc2Cl)C(=O)N1c1ccccc1 (stereo unspecified)	Wee1 stabilizer 11 | Wee1 stab conf inactive
